Assay results published in ChEMBL document CHEMBL3407388, “Synthesis, anticancer activity and molecular docking studies on a series of heterocyclic trans-cyanocombretastatin analogues as antitubulin agents” (2015).

How the values were obtained:
Type in all cases: functional
[1] = Cytotoxicity against human UO31 cells assessed as growth inhibition after 48 hrs by SRB assay; conditions: UO-31, 48 h
[2] = Cytotoxicity against human HCT15 cells assessed as growth inhibition after 48 hrs by SRB assay; conditions: HCT-15, 48 h
In short: (§1)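 NCI 60-cell panel; compounds passing a single-dose screen (10−5 M, 48 h) were tested at five 10-fold dilutions (10−4 to 10−8 M) with 48 h drug exposure. GI50 is the molar concentration giving 50% reduction in net cell growth relative to cell numbers on day 0.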

SK-MEL-5 = test: Cytotoxicity against human SK-MEL-5 cells assessed as growth inhibition after 48 hrs by SRB assay; conditions: SK-MEL-5, 48 h; in short: as §1
U-251 = test: Cytotoxicity against human U251 cells assessed as growth inhibition after 48 hrs by SRB assay; conditions: U-251, 48 h
CAKI-1 = test: Cytotoxicity against human Caki1 cells assessed as growth inhibition after 48 hrs by SRB assay; conditions: CAKI-1, 48 h; in short: as §1
HL-60(TB) = test: Cytotoxicity against human HL-60(TB) cells assessed as growth inhibition after 48 hrs by SRB assay; conditions: HL-60, 48 h
In short: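 NCI 60-cell panel, leukemia subpanel. Five-dose screen at 10-fold dilutions from 10−4 to 10−8 M with 48 h drug exposure. GI50 is the molar concentration giving 50% reduction in net cell growth compared with cell numbers on day 0.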

[3] = Cytotoxicity against human OVCAR4 cells assessed as growth inhibition after 48 hrs by SRB assay; conditions: OVCAR-4, 48 h; in short: as §1
RPMI-8226 = test: Cytotoxicity against human RPMI8226 cells assessed as growth inhibition after 48 hrs by SRB assay; conditions: RPMI-8226, 48 h; in short: as §1
A498 = test: Cytotoxicity against human A498 cells assessed as growth inhibition after 48 hrs by SRB assay; conditions: A498, 48 h; in short: as §1
NCI-H23 = test: Cytotoxicity against human NCI-H23 cells assessed as growth inhibition after 48 hrs by SRB assay; conditions: NCI-H23, 48 h; in short: as §1
BT-549 = test: Cytotoxicity against human BT549 cells assessed as growth inhibition after 48 hrs by SRB assay; conditions: BT-549, 48 h; in short: as §1
M14 = test: Cytotoxicity against human M14 cells assessed as growth inhibition after 48 hrs by SRB assay; conditions: M14, 48 h; in short: as §1
SNB-75 = test: Cytotoxicity against human SNB75 cells assessed as growth inhibition after 48 hrs by SRB assay; conditions: SNB-75, 48 h
COLO 205 = test: Cytotoxicity against human COLO205 cells assessed as growth inhibition after 48 hrs by SRB assay; conditions: COLO 205, 48 h; in short: as §1
NCI-H226 = test: Cytotoxicity against human NCI-H226 cells assessed as growth inhibition after 48 hrs by SRB assay; conditions: NCI-H226, 48 h; in short: as §1
MOLT-4 = test: Cytotoxicity against human MOLT4 cells assessed as growth inhibition after 48 hrs by SRB assay; conditions: MOLT-4, 48 h; in short: as §1
[4] = Cytotoxicity against human NCI-ADR-RES cells assessed as growth inhibition after 48 hrs by SRB assay; in short: as §1
MCF7 = test: Cytotoxicity against human MCF7 cells assessed as growth inhibition after 48 hrs by SRB assay; conditions: MCF7, 48 h; in short: as §1
[5] = Cytotoxicity against human OVCAR3 cells assessed as growth inhibition after 48 hrs by SRB assay; conditions: OVCAR-3, 48 h; in short: as §1
NCI-H460 = test: Cytotoxicity against human NCI-H460 cells assessed as growth inhibition after 48 hrs by SRB assay; conditions: NCI-H460, 48 h; in short: as §1
[6] = Cytotoxicity against human PC3 cells assessed as growth inhibition after 48 hrs by SRB assay; conditions: PC-3, 48 h; in short: as §1
HCC 2998 = test: Cytotoxicity against human HCC2998 cells assessed as growth inhibition after 48 hrs by SRB assay; conditions: HCC 2998, 48 h; in short: as §1
HT-29 = test: Cytotoxicity against human HT-29 cells assessed as growth inhibition after 48 hrs by SRB assay; conditions: HT-29, 48 h; in short: as §1
SF-295 = test: Cytotoxicity against human SF295 cells assessed as growth inhibition after 48 hrs by SRB assay; conditions: SF-295, 48 h; in short: as §1
[7] = Cytotoxicity against human UACC62 cells assessed as growth inhibition after 48 hrs by SRB assay; conditions: UACC-62, 48 h
786-0 = test: Cytotoxicity against human 786-0 cells assessed as growth inhibition after 48 hrs by SRB assay; conditions: 786-0, 48 h; in short: as §1
SF-268 = test: Cytotoxicity against human SF268 cells assessed as growth inhibition after 48 hrs by SRB assay; conditions: SF-268, 48 h; in short: as §1
TK-10 = test: Cytotoxicity against human TK10 cells assessed as growth inhibition after 48 hrs by SRB assay; conditions: TK-10, 48 h
KM12 = test: Cytotoxicity against human KM12 cells assessed as growth inhibition after 48 hrs by SRB assay; conditions: KM12, 48 h; in short: as §1
IGROV-1 = test: Cytotoxicity against human IGROV1 cells assessed as growth inhibition after 48 hrs by SRB assay; conditions: IGROV-1, 48 h; in short: as §1
DU-145 = test: Cytotoxicity against human DU145 cells assessed as growth inhibition after 48 hrs by SRB assay; conditions: DU-145, 48 h; in short: as §1
SF-539 = test: Cytotoxicity against human SF539 cells assessed as growth inhibition after 48 hrs by SRB assay; conditions: SF-539, 48 h; in short: as §1
[8] = Cytotoxicity against human OVCAR5 cells assessed as growth inhibition after 48 hrs by SRB assay; conditions: OVCAR-5, 48 h; in short: as §1
SNB-19 = test: Cytotoxicity against human SNB19 cells assessed as growth inhibition after 48 hrs by SRB assay; conditions: SNB-19, 48 h; in short: as §1
SN12C = test: Cytotoxicity against human SN12C cells assessed as growth inhibition after 48 hrs by SRB assay; in short: as §1
SK-OV-3 = test: Cytotoxicity against human SKOV3 cells assessed as growth inhibition after 48 hrs by SRB assay; conditions: SK-OV-3, 48 h; in short: as §1
LOX IMVI = test: Cytotoxicity against human LOXIMVI cells assessed as growth inhibition after 48 hrs by SRB assay; in short: as §1
SW-620 = test: Cytotoxicity against human SW620 cells assessed as growth inhibition after 48 hrs by SRB assay; conditions: SW-620, 48 h
MDA-MB-435 = test: Cytotoxicity against human MDA-MB-435 cells assessed as growth inhibition after 48 hrs by SRB assay; conditions: MDA-MB-435, 48 h; in short: as §1
MDA-MB-231 = test: Cytotoxicity against human MDA-MB-231 cells assessed as growth inhibition after 48 hrs by SRB assay; conditions: MDA-MB-231, 48 h; in short: as §1
RXF 393 = test: Cytotoxicity against human RXF393 cells assessed as growth inhibition after 48 hrs by SRB assay; conditions: RXF 393, 48 h; in short: as §1
[9] = Cytotoxicity against human OVCAR8 cells assessed as growth inhibition after 48 hrs by SRB assay; conditions: OVCAR-8, 48 h; in short: as §1
[10] = Cytotoxicity against human HCT116 cells assessed as growth inhibition after 48 hrs by SRB assay; conditions: HCT-116, 48 h; in short: as §1

COc1cc(/C(C#N)=C/c2c[nH]c3ccccc23)cc(OC)c1OC
GI50 [1]: 1410 nM | GI50 [2]: 51 nM | GI50 (SK-MEL-5): 42 nM | GI50 (U-251): 50 nM | GI50 (CAKI-1): 58 nM | GI50 (HL-60(TB)): 48 nM | GI50 [3]: 338 nM | GI50 (RPMI-8226): 231 nM | GI50 (A498): 35 nM | GI50 (NCI-H23): 133 nM | GI50 (BT-549): 1940 nM | GI50 (M14): 53 nM | GI50 (SNB-75): 42 nM | GI50 (COLO 205): 474 nM | GI50 (NCI-H226): 194 nM | GI50 (MOLT-4): 131 nM | GI50 [4]: 39 nM | GI50 (MCF7): 34 nM | GI50 [5]: 33 nM | GI50 (NCI-H460): 41 nM | GI50 [6]: 54 nM | GI50 (HCC 2998): 107 nM | GI50 (HT-29): 38 nM | GI50 (SF-295): 42 nM | GI50 [7]: 48 nM | GI50 (786-0): 90 nM | GI50 (SF-268): 2540 nM | GI50 (TK-10): 11100 nM | GI50 (KM12): 43 nM | GI50 (IGROV-1): 417 nM | GI50 (DU-145): 132 nM | GI50 (SF-539): 99 nM | GI50 [8]: 10600 nM | GI50 (SNB-19): 76 nM | GI50 (SN12C): 699 nM | GI50 (SK-OV-3): 51 nM | GI50 (LOX IMVI): 75 nM | GI50 (SW-620): 47 nM | GI50 (MDA-MB-435): 24 nM | GI50 (MDA-MB-231): 245 nM | GI50 (RXF 393): 36 nM | GI50 [9]: 121 nM | GI50 [10]: 48 nM

COc1ccc(/C(C#N)=C/c2cc3ccccc3[nH]2)cc1OC
GI50 [1]: 71 nM | GI50 [2]: 48 nM | GI50 (SK-MEL-5): 142 nM | GI50 (U-251): 75 nM | GI50 (CAKI-1): 103 nM | GI50 (HL-60(TB)): 34 nM | GI50 [3]: 735 nM | GI50 (RPMI-8226): 151 nM | GI50 (A498): 40 nM | GI50 (NCI-H23): 236 nM | GI50 (BT-549): 97.8 nM | GI50 (M14): 39 nM | GI50 (SNB-75): 36 nM | GI50 (COLO 205): 232 nM | GI50 (NCI-H226): 399 nM | GI50 (MOLT-4): 84 nM | GI50 [4]: 40 nM | GI50 (MCF7): 289 nM | GI50 [5]: 34 nM | GI50 (NCI-H460): 53 nM | GI50 [6]: 62 nM | GI50 (HCC 2998): 366 nM | GI50 (HT-29): 48 nM | GI50 (SF-295): 36 nM | GI50 [7]: 38 nM | GI50 (786-0): 602 nM | GI50 (SF-268): 1480 nM | GI50 (TK-10): 5560 nM | GI50 (KM12): 76 nM | GI50 (IGROV-1): 482 nM | GI50 (DU-145): 206 nM | GI50 (SF-539): 47 nM | GI50 [8]: 471 nM | GI50 (SNB-19): 189 nM | GI50 (SN12C): 779 nM | GI50 (SK-OV-3): 394 nM | GI50 (LOX IMVI): 64 nM | GI50 (SW-620): 42 nM | GI50 (MDA-MB-435): 21 nM | GI50 (MDA-MB-231): 291 nM | GI50 (RXF 393): 151 nM | GI50 [9]: 326 nM | GI50 [10]: 44 nM
